ChEMBL document CHEMBL1121372, “Synthesis and antihypertensive activity of 5-amino-2-pyridinecarboxylic acid derivatives” (1980)
The source made the active and inactive calls. The calls are words filed in the database; no cut-off is given here.

What was measured:
Rattus norvegicus [1] = assay: The compound was tested for antihypertensive effect in spontaneously hypertensive rat (SHR), expressed as fall in blood pressure (BP) at 100 mg/kg dose given orally; format: functional; details: route oral
How it was run: (§1)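 Male SHR, about 16 weeks old, with systolic pressure above 150 mmHg, held in restraint cages. Tail-cuff occlusion was raised to 250 mmHg and then lowered, after 1 h acclimation and at least 3 baseline readings. Dosing was by daily gavage in 3% cornstarch/5% PEG-400/Tween 80 for 2 or 4 days, with 4–6 rats per drug. Readings at 1, 2, 3 and 24 h; peak fall reported.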

Rattus norvegicus [2] = assay: Antihypertensive effect in spontaneously hypertensive rat (SHR), expressed as fall in blood pressure (BP) at 50 mg/kg dose given orally; format: functional; details: route oral; how it was run: as §1
Canis familiaris [3] = assay: Antihypertensive activity in unanesthetized renal hypertensive dogs measured as Heart Rate (HR) (beats/min) at 60 mg per kg dose after peroral administration on day 2; format: functional, Canis lupus familiaris; details: route oral
How it was run: (§2)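 Renal hypertensive dogs, unanesthetized. Drug given orally once daily as solid in gelatin capsule. Blood pressure and heart rate read at 1.5, 3, 6 and 24 h after each dose. Value is the maximum change over the daily monitored session, mean ± SE. MBP in mm Hg, HR in beats/min, p < 0.05 flagged.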

Canis familiaris [4] = assay: Antihypertensive activity in unanesthetized renal hypertensive dogs measured as Heart Rate (HR) (beats/min) at 60 mg per kg dose after peroral administration on day 3; format: functional, Canis lupus familiaris; details: route oral; how it was run: as §2
Canis familiaris [5] = assay: Antihypertensive activity in unanesthetized renal hypertensive dogs measured as Heart Rate (HR) (beats/min) at 60 mg per kg dose after peroral administration on day1; format: functional, Canis lupus familiaris; details: route oral; how it was run: as §2
Canis familiaris [6] = assay: Antihypertensive activity in unanesthetized renal hypertensive dogs measured as mean Blood Pressure at 60 mg per kg dose after peroral administration on day 2; format: functional, Canis lupus familiaris; details: route oral; how it was run: as §2
Canis familiaris [7] = assay: Antihypertensive activity in unanesthetized renal hypertensive dogs measured as mean Blood Pressure at 60 mg per kg dose after peroral administration on day 3; format: functional, Canis lupus familiaris; details: route oral; how it was run: as §2
Canis familiaris [8] = assay: Antihypertensive activity in unanesthetized renal hypertensive dogs measured as mean Blood Pressure at 60 mg per kg dose after peroral administration on day1; format: functional, Canis lupus familiaris; details: route oral; how it was run: as §2
Canis familiaris [9] = assay: Antihypertensive activity in unanesthetized renal hypertensive dogs measured as Heart Rate (HR) (beats/min) at 100 mg per kg dose after peroral administration on day1; format: functional, Canis lupus familiaris; details: route oral
How it was run: (§3)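 Renal hypertensive dogs, unanesthetized. Test compound given orally once daily as a solid in a gelatin capsule. Blood pressure was taken at 1.5, 3, 6 and 24 h after each daily dose. Activity is the maximum change in mean blood pressure or heart rate over each daily session. Values are mean ± SE, with significance marked at p < 0.05.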

Canis familiaris [10] = assay: Antihypertensive activity in unanesthetized renal hypertensive dogs measured as Heart Rate (HR) (beats/min) at 100 mg per kg dose after peroral administration on day 2 (p<0.05); format: functional, Canis lupus familiaris; details: route oral; how it was run: as §3
Canis familiaris [11] = assay: Antihypertensive activity in unanesthetized renal hypertensive dogs measured as mean Blood Pressure at 100 mg per kg dose after peroral administration on day 2 (p<0.05); format: functional, Canis lupus familiaris; details: route oral; how it was run: as §3
Canis familiaris [12] = assay: Antihypertensive activity in unanesthetized renal hypertensive dogs measured as Heart Rate (HR) (beats/min) at 100 mg per kg dose after peroral administration on day 2; format: functional, Canis lupus familiaris; details: route oral; how it was run: as §3
Canis familiaris [13] = assay: Antihypertensive activity in unanesthetized renal hypertensive dogs measured as Heart Rate (HR) (beats/min) at 100 mg per kg dose after peroral administration on day 3; format: functional, Canis lupus familiaris; details: route oral; how it was run: as §3
Canis familiaris [14] = assay: Antihypertensive activity in unanesthetized renal hypertensive dogs measured as HeartHeart Rate (HR) (beats/min) at 100 mg per kg dose after peroral administration on day 4 ((p<0.05); format: functional, Canis lupus familiaris, Heart; details: route oral; how it was run: as §3
Canis familiaris [15] = assay: Antihypertensive activity in unanesthetized renal hypertensive dogs measured as mean Blood Pressure at 100 mg per kg dose after peroral administration on day1; format: functional, Canis lupus familiaris; set-up: unit not given beside the values; details: route oral; how it was run: as §3
Canis familiaris [16] = assay: Antihypertensive activity in unanesthetized renal hypertensive dogs measured as mean Blood Pressure at 100 mg per kg dose after peroral administration on day 2; format: functional, Canis lupus familiaris; details: route oral; how it was run: as §3
Canis familiaris [17] = assay: Antihypertensive activity in unanesthetized renal hypertensive dogs measured as mean Blood Pressure at 100 mg per kg dose after peroral administration on day 3 (p<0.05); format: functional, Canis lupus familiaris; details: route oral; how it was run: as §3
Canis familiaris [18] = assay: Antihypertensive activity in unanesthetized renal hypertensive dogs measured as mean Blood Pressure at 100 mg per kg dose after peroral administration on day 4 (p<0.05); format: functional, Canis lupus familiaris; details: route oral; how it was run: as §3
Rattus norvegicus [19] = assay: The compound was tested for antihypertensive effect in spontaneously hypertensive rat (SHR), expressed as fall in blood pressure (BP) at 50 mg/kg dose given orally; format: functional; details: route oral; how it was run: as §1
Rattus norvegicus [20] = assay: The compound was tested for antihypertensive effect in spontaneously hypertensive rat (SHR), expressed as fall in blood pressure (BP) at 50 mg/kg dose given orally; (3/3 dead); format: functional
Rattus norvegicus [21] = assay: The compound was tested for antihypertensive effect in spontaneously hypertensive rat (SHR), expressed as fall in blood pressure (BP) at 50 mg/kg dose given orally; Inactive; format: functional, organism-based; set-up: dose 50 mg/kg; how it was run: as §1
Canis familiaris [22] = assay: Antihypertensive activity in unanesthetized renal hypertensive dogs measured as Heart Rate (HR) (beats/min) at 100 mg per kg dose after peroral administration on day 4; format: functional, Canis lupus familiaris; details: route oral; how it was run: as §3
Canis familiaris [23] = assay: Antihypertensive activity in unanesthetized renal hypertensive dogs measured as mean Blood Pressure at 100 mg per kg dose after peroral administration on day 4 ((p<0.05); format: functional, Canis lupus familiaris; details: route oral; how it was run: as §3
Rattus norvegicus [24] = assay: The compound was tested for antihypertensive effect in spontaneously hypertensive rat (SHR), expressed as fall in blood pressure (BP) at 25 mg/kg dose given orally; format: functional; details: route oral; how it was run: as §1

O=C(O)c1ccc(NCc2ccccc2Cl)cn1
BP (Rattus norvegicus [1]): >60 mmHg

COc1cc(CNc2ccc(C(=O)O)nc2)cc(OC)c1OC
BP (Rattus norvegicus [2]): <20 mmHg

O=C(O)c1ccc(NCc2cc(Cl)cc(Cl)c2)cn1
BP (Rattus norvegicus [2]): >60 mmHg

CCCCc1ccc(C(=O)O)nc1 [FUSARIC ACID]
HR (Canis familiaris [3]): 35 | HR (Canis familiaris [4]): 33 | HR (Canis familiaris [5]): 32 | MBP (Canis familiaris [6]): -45 | MBP (Canis familiaris [7]): -30 | MBP (Canis familiaris [8]): -50 | BP (Rattus norvegicus [1]): >60 mmHg

Fc1ccc(CNc2ccc(C3N=NN=N3)nc2)cc1
BP (Rattus norvegicus [2]): >60 mmHg

CN(C)C(=O)c1ccc(NCc2ccc(F)cc2)cn1
Maximum change in heart rate (Canis familiaris [9]): 20 | HR (Canis familiaris [10]): 112 | MBP (Canis familiaris [11]): -67 | BP (Rattus norvegicus [2]): >60 mmHg

COc1ccc(CNc2ccc(C(=O)O)nc2)cc1F
BP (Rattus norvegicus [2]): >20 mmHg

Cc1cccc(CNc2ccc(C(=O)O)nc2)c1
BP (Rattus norvegicus [2]): >20 mmHg

O=C(O)c1ccc(NCCCc2ccccc2)cn1
BP (Rattus norvegicus [1]): >40 mmHg

COC(=O)c1ccc(N(C)Cc2cccc(Cl)c2)cn1
BP (Rattus norvegicus [2]): >20 mmHg

O=Cc1ccc(NCc2cccc(Cl)c2)cn1
BP (Rattus norvegicus [2]): >20 mmHg

Cc1cccc(CN(C)c2ccc(C(=O)O)nc2)c1
BP (Rattus norvegicus [2]): >20 mmHg

O=C(O)c1ccc(NCc2cccc(F)c2)cn1
Maximum change in heart rate (Canis familiaris [9]): 35 | HR (Canis familiaris [12]): 78 | HR (Canis familiaris [13]): 51 | HR (Canis familiaris [14]): 44 | MBP (Canis familiaris [15]): -30 | MBP (Canis familiaris [16]): -46 | MBP (Canis familiaris [17]): -56 | MBP (Canis familiaris [18]): -51 | BP (Rattus norvegicus [2]): >60 mmHg

CC(Nc1ccc(C(=O)O)nc1)c1ccc(F)cc1 (stereo not drawn)
BP (Rattus norvegicus [19]): >40 mmHg

O=C(O)c1ccc(NCc2ccc(F)cc2)c[n+]1[O-]
BP (Rattus norvegicus [2]): >20 mmHg

OCc1ccc(NCc2ccc(F)cc2)cn1
BP (Rattus norvegicus [2]): >80 mmHg

CC(Nc1ccc(C(=O)O)nc1)c1ccccc1 (stereo not drawn)
BP (Rattus norvegicus [2]): >80 mmHg

O=C(O)c1ccc(NCc2ccc(Cl)c(Cl)c2)cn1
BP (Rattus norvegicus [2]): <20 mmHg

O=C(O)c1ccc(NCCc2ccccc2)cn1
BP (Rattus norvegicus [2]): >20 mmHg

O=C(O)c1ccc(NCc2ccccc2F)cn1
BP (Rattus norvegicus [2]): >40 mmHg

COc1cccc(CN(C)c2ccc(C(=O)O)nc2)c1
BP (Rattus norvegicus [2]): >20 mmHg

O=C(O)c1ccc(NCc2cccc(Br)c2)cn1
BP (Rattus norvegicus [2]): >20 mmHg

CN(Cc1cccc(Oc2ccccc2)c1)c1ccc(C(=O)O)nc1
BP (Rattus norvegicus [2]): >20 mmHg

COC(=O)c1ccc(NCc2ccc(Cl)cc2)cn1
BP (Rattus norvegicus [1]): >60 mmHg

O=C(O)c1ccc(NCc2ccncc2)cn1
BP (Rattus norvegicus [2]): >20 mmHg

NC(=O)c1ccc(CNc2ccc(C(=O)O)nc2)cc1
BP (Rattus norvegicus [2]): <20 mmHg

COC(=O)c1ccc(NCc2ccc(F)cc2)cn1
BP (Rattus norvegicus [2]): >60 mmHg

NNC(=O)c1ccc(NCc2ccc(F)cc2)cn1
BP (Rattus norvegicus [2]): >40 mmHg

COc1cccc(CNc2ccc(C(=O)O)nc2)c1
BP (Rattus norvegicus [2]): >20 mmHg

O=C(O)c1ccc(NCC2CCCCC2)cn1
BP (Rattus norvegicus [20]): >20 mmHg

CCNC(=O)c1ccc(NCc2ccc(F)cc2)cn1
BP (Rattus norvegicus [21]): inactive

O=C(O)c1ccc(NCc2ccc(F)cc2)cn1
Maximum change in heart rate (Canis familiaris [9]): 37 | HR (Canis familiaris [10]): 60 | HR (Canis familiaris [13]): 52 | HR (Canis familiaris [22]): 41 | MBP (Canis familiaris [15]): -69 | MBP (Canis familiaris [11]): -41 | MBP (Canis familiaris [17]): -49 | MBP (Canis familiaris [23]): -48 | BP (Rattus norvegicus [2]): > 60 mmHg | BP (Rattus norvegicus [24]): >60 mmHg
